Test results from ChEMBL document CHEMBL1121663, “(Acylaryloxy)acetic acid diuretics. 3. 2,3-Dihydro-5-acyl-2-benzofurancarboxylic acids, a new class of uricosuric diuretics” (1981).
Values joined by “and” are separate entries in the source; they are usually repeats but may differ in a detail not shown here. Equal values may be shown once.

Experiments:
Canis familiaris [1] = test: Compound was tested for diuretic activity in dogs at 5 mg/kg dose after oral administration measured as microequivalent of Cl-/minute; format: functional, Canis lupus familiaris, Urine
Outline: (§1)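 Oral dog test: water loading (250 mL po, then 500 mL 1 h later). One hour later bladders were emptied by catheter and compound or placebo given in gelatin capsules. Dogs were kept in metabolism cages. Voided urine plus catheterized bladder urine was pooled at 5 h, and Na+, K+ and Cl- were measured by standard methods. Geometric means are reported.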

Canis familiaris [2] = test: Compound was tested for diuretic activity in dogs at 5 mg/kg dose after oral administration measured as microequivalent of K+/minute; format: functional, Canis lupus familiaris, Urine; outline: as §1
Canis familiaris [3] = test: Compound was tested for diuretic activity in dogs at 5 mg/kg dose after oral administration measured as microequivalent of Na+/minute; format: functional, Canis lupus familiaris, Urine; outline: as §1
Canis familiaris [4] = test: Compound was tested for diuretic activity in dogs at 5 mg/kg dose after intravenous administration measured as microequivalent of Cl-/minute (Control/Drug treated); format: functional, Canis lupus familiaris, Urine; settings: in the assay text read “oral” for “intravenous”
Canis familiaris [5] = test: Compound was tested for diuretic activity in dogs at 5 mg/kg dose after intravenous administration measured as microequivalent of K+/minute (Control/Drug treated); format: functional, Canis lupus familiaris, Urine; settings: in the assay text read “oral” for “intravenous”
Rattus norvegicus [6] = test: Natriuretic activity in rats at 27 mg/kg of dosage; mequiv of Na; format: functional
Outline: (§2)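 Rats housed three per metabolism cage received placebo vehicle or compound as a suspension in a final volume of 5.0 mL orally, with placebo groups run concurrently. Urine was collected over 0–5 h and analysed for Na+, K+ and Cl− by standard methods. Values are mequiv per cage, given as geometric means of three cages per dose level.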

Rattus norvegicus [7] = test: Natriuretic activity in rats at 3 mg/kg of dosage; mequiv of Na; format: functional; outline: as §2
Rattus norvegicus [8] = test: Natriuretic activity in rats at 81 mg/kg of dosage; mequiv of Na; format: functional; outline: as §2
Rattus norvegicus [9] = test: Natriuretic activity in rats at 9 mg/kg of dosage; mequiv of Na; format: functional; outline: as §2
Canis familiaris [10] = test: Diuretic activity in dogs following 5 mg/kg oral administration.
Canis familiaris [11] = test: Compound was tested for diuretic activity in dogs at 5 mg/kg dose after oral administration, activity is expressed as urine volume
Canis familiaris [12] = test: Compound was tested for diuretic activity in dogs at 5 mg/kg dose after oral administration measured as microequivalent of Na+/minute
Canis familiaris [13] = test: Compound was tested for diuretic activity in dogs at 5 mg/kg dose after intravenous administration, activity is expressed as urine volume; 1/6; format: functional, Canis lupus familiaris
Canis familiaris [14] = test: Compound was tested for diuretic activity in dogs at 5 mg/kg dose after intravenous administration measured as microequivalent of Cl-/minute; 12/586 (Control/Drug treated); format: functional, Canis lupus familiaris, Urine
Outline: (§3)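 Intravenous dog clearance study. A priming iv injection of 1.5 mL/kg isoosmotic pH 7.4 phosphate buffer (20 mg PO4/kg) was given first. This was followed by infusion of 3 mL/min pH 7.4 buffer containing 4% mannitol (6.9 mg PO4/min) throughout the experiment. Urinary Na+, K+ and Cl- were measured by standard methods. Each value is the mean of the two highest consecutive 15-min collections.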

Canis familiaris [15] = test: Compound was tested for diuretic activity in dogs at 5 mg/kg dose after intravenous administration measured as microequivalent of K+/minute; 4/54 (Control/Drug treated); format: functional, Canis lupus familiaris, Urine; outline: as §3
[16] = Compound was tested for natriuretic activity in chimpanzee at 5 mg/kg dose activity is measured as ratio of clearance of urate / […]; Curate/Cinulin; format: functional
Outline: (§4)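 Inulin iv gave GFR; urate and inulin clearances and Na+, K+, Cl- excretion were measured by AutoAnalyzer. Controls were three 20-min periods; compound was given orally in aqueous solution via nasal catheter. Response was the mean of eight 15-20 min periods, reported as treatment minus control from single experiments.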

Pan troglodytes [17] = test: Compound was tested for natriuretic activity in chimpanzee at 5 mg/kg dose activity is measured as microequivalent of Na+/m; muequiv of Na+/minute; format: functional; outline: as §4
Canis familiaris [18] = test: Compound was tested for diuretic activity in dogs at 5 mg/kg dose after intravenous administration activity is measured as microequivalent of Cl-/minute (Control/Drug treated); format: functional, Canis lupus familiaris, Urine; settings: in the assay text read “oral” for “intravenous”
Pan troglodytes [19] = test: Compound was tested for natriuretic activity in chimpanzee at 5 mg/kg dose activity is measured as microequivalent of Na+/minute; muequiv of Na+/min; format: functional; outline: as §4
Canis familiaris [20] = test: Diuretic activity in dogs following 5 mg/kg i.v. administration.; format: functional, Canis lupus familiaris, Urine; settings: route intravenous
Canis familiaris [21] = test: Compound was tested for diuretic activity in dogs at 5 mg/kg dose after intravenous administration, activity is expressed as urine volume; 0.6/1.3; format: functional, Canis lupus familiaris
Canis familiaris [22] = test: Compound was tested for diuretic activity in dogs at 5 mg/kg dose after intravenous administration, activity is expressed as urine volume; 1/2; format: functional, Canis lupus familiaris
Canis familiaris [23] = test: Compound was tested for diuretic activity in dogs at 5 mg/kg dose after intravenous administration measured as microequivalent of Na+/minute; 5/95 (Control/Drug treated); format: functional, Canis lupus familiaris, Urine
Canis familiaris [24] = test: Compound was tested for diuretic activity in dogs at 5 mg/kg dose after intravenous administration measured as microequivalent of Cl-/minute; 4/72 (Control/Drug treated); format: functional, Canis lupus familiaris, Urine; outline: as §3
Canis familiaris [25] = test: Compound was tested for diuretic activity in dogs at 5 mg/kg dose after intravenous administration measured as microequivalent of K+/minute; 6/37 (Control/Drug treated); format: functional, Canis lupus familiaris, Urine; outline: as §3
Rattus norvegicus [26] = test: Compound was tested for natriuretic activity in rats at 3 mg/kg of dosage; mequiv of Na+ x 100/cage; format: functional; outline: as §2
Canis familiaris [27] = test: Compound was tested for diuretic activity in dogs at 5 mg/kg dose after intravenous administration measured as microequivalent of Cl-/minute; 5/156 (Control/Drug treated); format: functional, Canis lupus familiaris, Urine; outline: as §3
Canis familiaris [28] = test: Compound was tested for diuretic activity in dogs at 5 mg/kg dose after intravenous administration measured as microequivalent of K+/minute; 15/33 (Control/Drug treated); format: functional, Canis lupus familiaris, Urine; outline: as §3
Canis familiaris [29] = test: Compound was tested for diuretic activity in dogs at 5 mg/kg dose after intravenous administration measured as microequivalent of Na+/minute; 12/166 (Control/Drug treated); format: functional, Canis lupus familiaris, Urine
Canis familiaris [30] = test: Compound was tested for diuretic activity in dogs at 5 mg/kg dose after intravenous administration measured as microequivalent of Cl-/minute; 5/102 (Control/Drug treated); format: functional, Canis lupus familiaris, Urine; outline: as §3
Canis familiaris [31] = test: Compound was tested for diuretic activity in dogs at 5 mg/kg dose after intravenous administration measured as microequivalent of K+/minute; 6/36 (Control/Drug treated); format: functional, Canis lupus familiaris, Urine; outline: as §3
Canis familiaris [32] = test: Compound was tested for diuretic activity in dogs at 5 mg/kg dose after intravenous administration measured as microequivalent of Na+/minute; 20/108 (Control/Drug treated); format: functional, Canis lupus familiaris, Urine
Canis familiaris [33] = test: Compound was tested for diuretic activity in dogs at 5 mg/kg dose after intravenous administration measured as microequivalent of Na+/minute; 13/565 (Control/Drug treated); format: functional, Canis lupus familiaris, Urine
Canis familiaris [34] = test: Compound was tested for diuretic activity in dogs at 5 mg/kg dose after intravenous administration measured as microequivalent of K+/minute; 9/46 (Control/Drug treated); format: functional, Canis lupus familiaris, Urine; outline: as §3
Canis familiaris [35] = test: Compound was tested for diuretic activity in dogs at 5 mg/kg dose after intravenous administration measured as microequivalent of Cl-/minute; 2/612 (Control/Drug treated); format: functional, Canis lupus familiaris, Urine; outline: as §3
Canis familiaris [36] = test: Compound was tested for diuretic activity in dogs at 5 mg/kg dose after intravenous administration, activity is expressed as urine volume; 0.6/6; format: functional, Canis lupus familiaris
Rattus norvegicus [37] = test: Compound was tested for natriuretic activity in rats at 27 mg/kg of dosage; format: functional; outline: as §2
Canis familiaris [38] = test: Compound was tested for diuretic activity in dogs at 5 mg/kg dose after intravenous administration measured as microequivalent of Na+/minute; 52/264 (Control/Drug treated); format: functional, Canis lupus familiaris, Urine
Canis familiaris [39] = test: Compound was tested for diuretic activity in dogs at 5 mg/kg dose after intravenous administration measured as microequivalent of Cl-/minute; 16/271 (Control/Drug treated); format: functional, Canis lupus familiaris, Urine; outline: as §3
Canis familiaris [40] = test: Compound was tested for diuretic activity in dogs at 5 mg/kg dose after intravenous administration measured as microequivalent of K+/minute; 6/18 (Control/Drug treated); format: functional, Canis lupus familiaris, Urine; outline: as §3
Canis familiaris [41] = test: Compound was tested for diuretic activity in dogs at 5 mg/kg dose after intravenous administration measured as microequivalent of Cl-/minute; 6/70 (Control/Drug treated); format: functional, Canis lupus familiaris, Urine; outline: as §3
Canis familiaris [42] = test: Compound was tested for diuretic activity in dogs at 5 mg/kg dose after intravenous administration measured as microequivalent of K+/minute; 10/18 (Control/Drug treated); format: functional, Canis lupus familiaris, Urine; outline: as §3

SMILES	Oral activity (Canis familiaris [1])	Oral activity (Canis familiaris [2])	Oral activity (Canis familiaris [3])	Oral activity (Rattus norvegicus [6])	Oral activity (Rattus norvegicus [7])	Oral activity (Rattus norvegicus [8])	Oral activity (Rattus norvegicus [9])	Urine volume (Canis familiaris [10]) [mL]	Ratio [16]	Oral activity (Pan troglodytes [19])	other results
O=CC1Cc2cc(C(=O)c3cccs3)c(Cl)c(Cl)c2O1 (stereo not given)	21.6	3.1	16.3	107	74	144	84	337	–	–	Oral activity (Canis familiaris [4]): 21.6; Oral activity (Canis familiaris [5]): 3.1; Oral activity (Canis familiaris [11]): 337 mL; Oral activity (Canis familiaris [12]): 16.3
O=C(O)C1Cc2cc(C(O)c3cccs3)c(Cl)c(Cl)c2O1 (stereo not given)	–	–	–	80	25	180	40	–	0.15	–	Urine volume (Canis familiaris [13]): 1 mL/min; Cl- excretion (Canis familiaris [14]): 586 µequiv/min; K+ excretion (Canis familiaris [15]): 54 µequiv/min; Oral activity (Pan troglodytes [17]): 550
CCOC(=O)C1Cc2cc(C(=O)c3cccs3)c(Cl)c(Cl)c2O1 (stereo not given)	8.7	1.6	7.7	128	76	167	87	166	–	–	Oral activity (Canis familiaris [18]): 8.7; Oral activity (Canis familiaris [5]): 1.6; Oral activity (Canis familiaris [12]): 7.7
O=C(c1cccs1)c1cc2c(c(Cl)c1Cl)OC(C(=O)O)C2 (stereo not given)	–	–	–	257	175	310	191	–	0.34	1360	Oral activity (Canis familiaris [1]; 5 mg/kg): 24.6 and 48.5; Oral activity (Canis familiaris [2]; 5 mg/kg): 4.2 and 5.2; Oral activity (Canis familiaris [3]; 5 mg/kg): 18.7 and 37.7; Urine volume (Canis familiaris [20]): 432 mL and 541 mL; Urine volume (Canis familiaris [21]): 0.6 mL/min
Cc1c(C(=O)c2cccs2)cc2c(c1C)OC(C(=O)O)C2 (stereo not given)	–	–	–	61	–	71	68	–	–	–	Urine volume (Canis familiaris [22]): 1 mL/min; Na+ excretion (Canis familiaris [23]): 95 µequiv/min; Cl- excretion (Canis familiaris [24]): 72 µequiv/min; K+ excretion (Canis familiaris [25]): 37 µequiv/min; Oral activity (Rattus norvegicus [26]): 29
NS(=O)(=O)c1cc2c(cc1Cl)NCNS2(=O)=O [HYDROCHLOROTHIAZIDE]	–	–	–	–	–	–	112	–	–	144	Cl- excretion (Canis familiaris [27]): 156 µequiv/min; K+ excretion (Canis familiaris [28]): 33 µequiv/min; Na+ excretion (Canis familiaris [29]): 166 µequiv/min
O=C(Cc1ccccc1)c1cc2c(c(Cl)c1Cl)OC(C(=O)O)C2 (stereo not given)	–	–	–	126	25	173	80	–	0.315	513	Cl- excretion (Canis familiaris [30]): 102 µequiv/min; K+ excretion (Canis familiaris [31]): 36 µequiv/min; Na+ excretion (Canis familiaris [32]): 108 µequiv/min
O=C(O)C1Cc2cc(Cc3cccs3)c(Cl)c(Cl)c2O1 (stereo not given)	40.6	7.4	30.1	–	7	21	19	433	0.185	206	Na+ excretion (Canis familiaris [33]): 565 µequiv/min; K+ excretion (Canis familiaris [34]): 46 µequiv/min; Cl- excretion (Canis familiaris [35]): 612 µequiv/min; Urine volume (Canis familiaris [36]): 0.6 mL/min; Oral activity (Rattus norvegicus [37]): 19
O=C(O)C1Cc2cc(S(=O)(=O)c3cccs3)c(Cl)c(Cl)c2O1 (stereo not given)	9.1	1.4	7.6	44	10	65	19	246	–	–	Na+ excretion (Canis familiaris [38]): 264 µequiv/min; Cl- excretion (Canis familiaris [39]): 271 µequiv/min; K+ excretion (Canis familiaris [40]): 18 µequiv/min
COc1ccc(C(=O)c2cc3c(c(Cl)c2Cl)OC(C(=O)O)C3)cc1 (stereo not given)	17.8	2.9	14.4	129	40	194	96	307	–	–	Cl- excretion (Canis familiaris [41]): 70 µequiv/min; K+ excretion (Canis familiaris [42]): 18 µequiv/min
